ADAM10 inh = ADAM10 inhibition, QFRET primary screen; O14672; recombinant ADAM10, EDANS/DABCYL FRET peptide cleavage, 3 h; inhibition, % at 7 µM; actives 0.62% (n = 370,000);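 active = inhibition above a per-campaign cutoff equal to the mean of compounds falling between control-based bounds plus 3 SD, cut at about 20% in these data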;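 note: 0% = DMSO wells while the 100% control is not disclosed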
Target sequence (O14672 214-748 limits assumed): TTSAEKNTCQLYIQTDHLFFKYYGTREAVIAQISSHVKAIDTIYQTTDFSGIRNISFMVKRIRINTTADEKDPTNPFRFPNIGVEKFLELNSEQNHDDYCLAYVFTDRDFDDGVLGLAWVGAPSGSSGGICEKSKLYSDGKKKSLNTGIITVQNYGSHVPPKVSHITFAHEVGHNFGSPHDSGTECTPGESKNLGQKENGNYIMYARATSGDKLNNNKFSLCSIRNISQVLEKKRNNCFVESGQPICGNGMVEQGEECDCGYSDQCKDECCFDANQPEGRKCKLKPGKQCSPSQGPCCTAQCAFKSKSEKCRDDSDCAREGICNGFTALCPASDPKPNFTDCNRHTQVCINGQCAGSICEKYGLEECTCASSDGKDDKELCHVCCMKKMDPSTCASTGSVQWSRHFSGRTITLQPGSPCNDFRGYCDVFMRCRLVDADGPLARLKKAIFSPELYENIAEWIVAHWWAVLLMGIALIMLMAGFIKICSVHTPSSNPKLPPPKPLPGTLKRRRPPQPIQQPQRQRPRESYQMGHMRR
ADAM17 inh = inhibitors of human ADAM17; P78536; recombinant ADAM17, EDANS/DABCYL FRET peptide cleavage; inhibition, % at 6.95 µM; actives 0.83% (n = 370,000);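 active = inhibition above the mean of compounds lying between control limits plus 3 SD, set per campaign, cut at about 8.5% in these data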;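 note: 0% = DMSO-only wells as the low control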
SKN-1 inh = C. elegans SKN-1 inhibition; C. elegans VP596 Pgst-4::GFP/RFP ratio, acrylamide-induced, 24 h; inhibition, % at 21.8 µM; actives 0.49% (n = 360,000);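 active = interference check ratio from 0.5 to 1.5 plus GFP to RFP signal ratio inhibition reaching or exceeding a fixed threshold, cut at about 30% in these data, passing the limit was not always enough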
MPTP block = blocks calcium-induced mitochondrial swelling. inhibition, % at 10 µM. actives 1.4% (n = 360,000). isolated mouse mitochondria, Ca2+ swelling absorbance, 30 min;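 active = inhibition of 50% or more, scaled per plate between neutral and stimulator controls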;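 note: 0% = DMSO wells given calcium and 100% = 1 mM EGTA wells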
NR3A LBD binder = modulates the human NR3A ligand-binding domain; NR3A LBD differential scanning fluorimetry, Tm shift; 0% = protein alone, 100% = glycine-bound protein; Tm shift relative to glycine control, % at 25 µM; actives 2.5% (n = 340,000);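 active = melting temperature shift of at least 10% of the positive control shift, at one fixed dose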
MT1-MMP act inh = inhibitors of human MT1-MMP activation. P50281. HT1080 RFP-PRO-GFP cells, GFP/RFP ratio fluorescence, overnight; percent of plate control window, DMSO zero. GFP/RFP ratio change, % at 20 µM. actives 0.061% (n = 360,000). AID 651647;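 active = GFP/RFP ratio change of at least 30% with cell ATP level not reduced by more than half and red fluorescence within 50% of control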
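Assay system: HT1080 RFP-PRO-GFP cells | Dosing: 20 µM single dose, 1% DMSO | Incubation: Cells overnight before dosing, compound overnight, 37 °C, 5% CO2 | Evaluation: GFP/RFP fluorescence ratio | Control set: DMSO-only wells and HT1080 RFP-L50D-GFP cell wells as references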
ADAM10 ctr = ADAM10 inhibition, counter-screen for ADAM17 exosite hits; actives 47% (n = 2,900); AID 743256; shares compounds with ADAM17 inh; recombinant ADAM10, EDANS/DABCYL FRET peptide cleavage, 3 h; inhibition, % at 6.95 µM;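 active = mean inhibition over the triplicate runs exceeds the activity threshold set in the earlier primary screen, cut at about 20% in these data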;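 note: 0% = DMSO wells and 100% = marimastat wells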
ADAM17 confirm = confirmation of inhibitors of human ADAM17; shares compounds with ADAM17 inh; recombinant ADAM17, EDANS/DABCYL QFRET peptide cleavage; inhibition, % at 6.95 µM; actives 65% (n = 2,900); AID 743257;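 active = mean inhibition across replicates above the hit cutoff set in the primary screen, cut at about 8.5% in these data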;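 note: 0% = DMSO wells and 100% = marimastat wells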
* = called active by the depositor; nt = not tested or not shown. In the library only some 4.7% were active in any assay of this set; here they are far more common.

SMILES	ADAM10 inh	ADAM17 inh	SKN-1 inh	MPTP block	NR3A LBD binder	MT1-MMP act inh	ADAM10 ctr	ADAM17 confirm
CNS(=O)(=O)c1ccc(C(=O)NCC(=O)NCCC(c2ccccc2)c2ccccc2)cc1	3	9.7*	8	1	-4	-1	6	2
Oc1c(C(c2ccccn2)N2CCCCC2)cc(Cl)c2cccnc12 (configuration not stated)	10	26*	3	4	-2	-9	9	27*
Cc1ccc(/C=N/NC(=O)NN(C)c2ncc(C(F)(F)F)cc2Cl)cc1	-4	-3	-2	-1	0	0	nt	nt
O=C(COc1ccccc1F)NNC(=O)c1cccc(-n2cccc2)c1	11	15*	1	2	2	-4	-1	3
CCOC(=O)c1ccc(CN2C(=O)c3ccccc3S2(=O)=O)cc1	8	2	3	0	0	1	nt	nt
CC1CN(C(=O)COC(=O)c2ccc(O)cc2)CC(C)O1 (configuration not stated)	-8	-2	-15	0	-2	-1	nt	nt
COc1cc(-c2coc3c(C(=O)NCc4cccc(Cl)c4)cccc23)ccc1O	15	8.6*	6	1	nt	5	27*	13*
CS(=O)(=O)N1N=C(c2cccs2)CC1c1ccc(F)cc1 (configuration not stated)	0	-4	25	0	0	-3	nt	nt
O=[N+]([O-])c1cccc(S(=O)(=O)Nc2ccc(S(=O)(=O)N3CCCC3)cc2)c1	3	-1	17	0	-8	1	nt	nt
O=C1CCCCC1C(Nc1ccc(Cl)cc1)c1ccccc1 (configuration not stated)	18	11*	8	-3	-8	0	14	13*
Cc1ccc(C(=O)Nc2ccc(N3CCCCC3)cc2)cc1	-8	-3	-18	1	7	5	nt	nt
CN(CC(=O)Nc1ccc(F)cc1)C(=O)COC(=O)Cc1c(F)cccc1Cl	5	-1	-6	1	nt	-2	nt	nt
Cc1nc(Sc2nnnn2C)c2c3c(sc2n1)CCC3	-27	-14	-5	-2	-1	7	nt	nt
CC1CCc2c(C(=O)Oc3cccc(-n4cnnn4)c3)csc2C1 (configuration not stated)	19	8.8*	-14	5	-9	-7	15	11*
O=S(=O)(Nc1ccc(-c2nnc(SCc3ccc(Cl)cc3)o2)cc1)c1ccccc1	18	9.2*	0	8	14*	13	23*	14*
Cc1cc(C)nc(N/N=C/c2c[nH]c3ccccc23)n1	-8	-3	7	0	1	2	nt	nt
CC12CCC(C(=O)Nc3ccc(SC(F)F)cc3)(CC1=O)C2(C)C (configuration not stated)	10	15*	7	4	-1	4	0	4
Cc1ccc2cccc(Oc3ncnc4scc(-c5ccccc5)c34)c2n1	1	3	5	0	2	-10	nt	nt
Cc1ccc(-n2c(SCC(=O)NNC(=S)Nc3ccccc3)nc3ccccc3c2=O)cc1	13	12*	8	4	-1	-4	37*	11*
COc1cccc(C(=O)N/N=C2\SCC(=O)N2Cc2ccc3c(c2)OCO3)c1	-2	-1	18	2	-2	-1	nt	nt
COc1ccc(C(=O)n2cnc(N)n2)cc1	-11	-2	-7	0	1	3	nt	nt
CCN(CC)C(=O)CN(C#N)c1nc(C)cc(C)n1	1	1	1	-1	0	3	nt	nt
Cc1cc(Cl)ccc1C(O)c1ncc(-c2cccc(C(F)(F)F)c2)[nH]1 (configuration not stated)	14	9.2*	-1	10	nt	4	40*	18*
CC(CC(=O)OCC(=O)NCc1ccc(Cl)cc1)c1ccccc1 (configuration not stated)	0	11*	-2	2	0	4	14	10*
Cc1nc(SCc2nc3ccc(Cl)cc3[nH]2)c2oc3ccccc3c2n1	5	9.8*	14	37	-3	-7	-11	2
SMILES	ADAM10 inh	ADAM17 inh	SKN-1 inh	MPTP block	NR3A LBD binder	MT1-MMP act inh	ADAM10 ctr	ADAM17 confirm
CCOc1cc(C)c(Cl)cc1S(=O)(=O)N(CC)CC	-10	-6	6	-3	-1	-2	nt	nt
O=C(O)CSc1nc2ccccc2o1	-7	-10	-1	0	0	2	nt	nt
COc1ccc([C@H]2C[C@H](n3cc(COC(=O)c4ccccc4)nn3)[C@@H](O)CN2Cc2cccs2)cc1	11	12*	-3	0	nt	-2	32*	14*
COCCn1c(=NC(=O)c2ccc(S(=O)(=O)N3CCOCC3)cc2)sc2cc(S(N)(=O)=O)ccc21	-44	-16	-8	0	-8	1	nt	nt
Nc1[nH]c(C(=O)c2ccccc2)c(-c2cc(F)ccc2Br)c1C(=O)NCCc1c[nH]c2ccccc12	13	10*	nt	nt	nt	nt	26*	16*
CN(CCCC(=O)O)S(=O)(=O)c1ccc2c(c1)C(=O)c1cc(S(=O)(=O)N(C)CCCC(=O)O)ccc1-2	19	1	-18	3	1	-2	nt	nt
COc1ccc(CNC(=O)c2cccs2)cc1	-7	-5	5	6	0	5	nt	nt
C[C@@H]1CN([C@@H](C)CO)C(=O)CCCn2nncc2CO[C@@H]1CN(C)S(=O)(=O)c1ccc(C#N)cc1	9	9.5*	-1	1	nt	-1	13	9.5*
Cn1c(=O)c2c(nc(NCc3ccccc3)n2CC(=O)NCc2ccccc2)n(C)c1=O	10	-3	4	0	0	0	nt	nt
Cc1c([N+](=O)[O-])c([N+](=O)[O-])nn1CC(=O)NCCc1ccccc1	4	0	6	1	0	0	nt	nt
O=[N+]([O-])c1cc(Cl)c(O)c2ncccc12	15	10*	6	-23	3	9	20	11*
CCc1nc2c(OCCC3CCCCC3)cccn2c1N(C)C(=O)c1cccs1	17	9.4*	8	-1	nt	-12	21*	12*
CCN1C(=O)N[C@@H](c2cccc(C(F)(F)F)c2)C(C(C)=O)=C1C	7	-2	-13	-2	-2	2	nt	nt
